The values that follow come from ChEMBL document CHEMBL4680121, “Development of (4-methoxyphenyl)-1H-tetrazol-5-amine regioisomers as a new class of selective antitubercular agents” (Eur J Med Chem, 2020).

For orientation: MIC means the smallest concentration in the dilution series that meets the test's criterion for growth inhibition. Usually IC50 stands for the concentration that inhibits the measured activity by half.

The subject of data set [1] is Mycolicibacterium fortuitum. Kind of data set: Antibacterial activity against Mycobacterium fortuitum assessed as inhibition of microbial growth incubated for 1 week by MABA method. The data set is classed as functional. The settings on record: 168 h, time 1 weeks. Summed up:
(§1)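 Microplate Alamar Blue assay using two-fold serial microdilution in Middlebrook 7H9 broth with 10% OADC, compounds 0.125–512 µg/ml from DMSO stocks. Inoculum came from fresh LJ culture, was adjusted to McFarland 1 and diluted 1:20. Plates were incubated 1 week at 37 °C, Alamar blue was added and plates were re-incubated 24 h. MIC was the lowest concentration preventing the blue-to-pink change. Each plate carried growth and sterile controls.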

Data set [2] relates to Mycobacterium tuberculosis. In words: Antitubercular activity against Mycobacterium tuberculosis Spec.192 assessed as fractional inhibitory concentration index in presence of 1/2 x MIC isoniazid incubated for 14 days by MABA method. The data set is classed as functional. The following applies: time 14 day. A digest of the protocol:
(§2)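 Interaction analysis in Middlebrook 7H9 with 10% OADC. Combination MICs came from mixing the derivative (1 to 1/32 MIC) with the reference drug at 1/2 MIC, and the reverse, after 14 days at 37 °C with McFarland 1 inoculum. FICI was calculated from the combination MIC values and the MICs alone.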
A general note: The colour change of resazurin is a common sign of viable cells or microbes.

For a further data set, the system named is Mycobacterium xenopi. Kind of data set: Antibacterial activity against Mycobacterium xenopi assessed as inhibition of microbial growth incubated for 1 week by MABA method. It counts as functional. The settings on record: 168 h, time 1 weeks. Summed up: as §1
For data set [3], the system named is Mycobacterium tuberculosis. Kind of data set: Antitubercular activity against Mycobacterium tuberculosis H37Rv ATCC 25618 assessed as isoniazid MIC incubated for 14 days in presence of isoniazid by MABA method. The data set is classed as functional. The settings on record: H37Rv ATCC 25618, 336 h, time 14 day. A digest of the protocol:
(§3)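 In Middlebrook 7H9 with 10% OADC, the reference drug (INH, RMP, SM or EMB) at 1 to 1/32 of its MIC alone was mixed with the test derivative fixed at 1/2 its MIC. 4 ml samples were inoculated with McFarland 1 suspension and incubated 14 days at 37 °C. MIC is the lowest drug concentration in combination that inhibited growth.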

The test system of data set [4] is Mycobacterium tuberculosis. Kind of data set: Antitubercular activity against Mycobacterium tuberculosis H37Rv ATCC 25618 assessed as reduction in bacterial growth incubated for 14 days in presence of 1/2 x MIC isoniazid by MABA method. The settings on record: H37Rv ATCC 25618, 336 h, time 14 day. It counts as functional. A digest of the protocol:
(§4)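 Checkerboard-type combination in Middlebrook 7H9 with 10% OADC. The test derivative at 1 to 1/32 of its MIC alone was mixed with the reference drug fixed at 1/2 its MIC. 4 ml samples were inoculated with McFarland 1 suspension and incubated 14 days at 37 °C. MIC is the lowest derivative concentration in combination that inhibited growth in liquid medium.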

Data set [5] deals with Mycobacterium tuberculosis. Kind of data set: Antitubercular activity against Mycobacterium tuberculosis H37Rv ATCC 25618 assessed as reduction in bacterial growth incubated for 14 days in presence of 1/2 x MIC streptomycin by MABA method. It counts as functional. The following applies: H37Rv ATCC 25618, 336 h, time 14 day. Summed up: as §4
Data set [6] concerns Mycobacterium scrofulaceum. In words: Antibacterial activity against Mycobacterium scrofulaceum assessed as inhibition of microbial growth incubated for 1 week by MABA method. The data set is classed as functional. The following applies: 168 h, time 1 weeks. A digest of the protocol:
as §1

Data set [7] has as its system Mycobacterium tuberculosis. In words: Antitubercular activity against Mycobacterium tuberculosis Spec.192 assessed as reduction in bacterial growth incubated for 14 days in presence of 1/2 x MIC ethambutol by MABA method. The data set is classed as functional. The following applies: Mycobacterium tuberculosis, 192, 336 h; time 14 day. Summed up:
as §4

In another data set the test system is V79. In words: Cytotoxicity against Chinese Hamster V79 cells assessed as reduction in cell viability measured after 72 hrs by MTT assay. The settings on record: Cricetulus griseus, V79, 72 h. The data set is classed as cell-based. Summed up: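 MTT viability assay on cells grown in DMEM with 10% heat-inactivated FBS, penicillin/streptomycin and 20 mM HEPES at 37 °C/5% CO2. Cells were seeded at 1×10^4 per well and allowed to adhere for 24 h, then the medium was refreshed. Compounds were added at 20–140 μM for 72 h at 37 °C, followed by MTT (0.5 mg/mL in serum-free medium) for 4 h. Untreated cells served as control. IC50 is the concentration giving 50% growth inhibition versus control.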
In general terms: Tetrazolium assays rely on reduction of a dye to a coloured formazan, in cell work by metabolically active cells.

Data set [8] relates to Mycobacterium tuberculosis. Kind of data set: Antitubercular activity against Mycobacterium tuberculosis H37Rv ATCC 25618 assessed as rifampicin MIC incubated for 14 days in presence of rifampicin by MABA method. The data set is classed as functional. The following applies: H37Rv ATCC 25618, 336 h, time 14 day. A digest of the protocol:
as §3

Data set [9] relates to Mycobacterium intracellulare. Kind of data set: Antimycobacterial activity against Mycobacterium intracellulare assessed as inhibition of microbial growth incubated for 1 week by MABA method. The data set is classed as functional. The following applies: 168 h, time 1 weeks. Summed up:
as §1

Data set [10] concerns Mycobacterium tuberculosis. In words: Antitubercular activity against Mycobacterium tuberculosis H37Rv ATCC 25618 assessed as fractional inhibitory concentration index incubated for 14 days in presence of 1/2 x MIC isoniazid by MABA method. The data set is classed as functional. The settings on record: time 14 day. A digest of the protocol:
as §2

For data set [11], the system named is Mycobacterium tuberculosis. Kind of data set: Antitubercular activity against Mycobacterium tuberculosis H37Rv ATCC 25618 assessed as fractional inhibitory concentration index incubated for 14 days in presence of 1/2 x MIC streptomycin by MABA method. The settings on record: time 14 day. It counts as functional. A digest of the protocol: as §2
The test system of data set [12] is Mycobacterium tuberculosis. Kind of data set: Antitubercular activity against Mycobacterium tuberculosis Spec.192 assessed as reduction in bacterial growth incubated for 14 days in presence of 1/2 x MIC streptomycin by MABA method. The settings on record: Mycobacterium tuberculosis, 192, 336 h; time 14 day. It counts as functional. Summed up: as §4
Data set [13] relates to Mycobacterium tuberculosis. Kind of data set: Antitubercular activity against Mycobacterium tuberculosis H37Rv ATCC 25618 assessed as inhibition of microbial growth incubated for 1 week by MABA method. The following applies: H37Rv ATCC 25618, 168 h, time 1 weeks. It counts as functional. Summed up:
(§5)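 Microplate Alamar Blue assay in Middlebrook 7H9 broth with 10% OADC. Inoculum from fresh LJ culture was adjusted to McFarland 1 and diluted 1:20. DMSO stocks were two-fold serially diluted to final 0.125–512 µg/ml, with growth and sterile controls. Plates ran 1 week at 37 °C, then Alamar blue was added for 24 h. MIC is the lowest concentration preventing the blue-to-pink change.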

Data set [14] is described as follows: Cytotoxicity against human HTB-140 cells assessed as LDH release at 100 uM incubated for 72 hrs by LDH assay. The following applies: htb-140, 72 h. It counts as cell-based. A digest of the protocol:
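LDH release measured with a kit after 72 h exposure to 100 μM compound. Cells were seeded at 1×10^4 per well in DMEM or EMEM with 2% FBS. Absorbance was read at 490 nm. Release (%) = (A sample − A low control)/(A high control − A low control) × 100, with the Triton X-100 (1%) control taken as 100% release. Values are mean ± SD of three independent experiments run in triplicate.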
On the technique in general: Release of lactate dehydrogenase indicates damage to the cell membrane.

Data set [15] relates to Mycobacterium tuberculosis. In words: Antitubercular activity against Mycobacterium tuberculosis Spec.192 assessed as streptomycin MIC incubated for 14 days in presence of streptomycin by MABA method. The data set is classed as functional. The settings on record: Mycobacterium tuberculosis, 192, 336 h; time 14 day. Summed up: as §3
Data set [16] concerns Mycobacterium tuberculosis. In words: Antitubercular activity against Mycobacterium tuberculosis Spec.192 assessed as rifampicin MIC incubated for 14 days in presence of rifampicin by MABA method. The settings on record: Mycobacterium tuberculosis, 192, 336 h; time 14 day. The data set is classed as functional. Summed up:
as §3

Data set [17] concerns Mycobacterium tuberculosis. Kind of data set: Antitubercular activity against Mycobacterium tuberculosis H37Rv ATCC 25618 assessed as streptomycin MIC incubated for 14 days in presence of streptomycin by MABA method. It counts as functional. The following applies: H37Rv ATCC 25618, 336 h, time 14 day. A digest of the protocol: as §3
A further data set has as its system Pseudomonas aeruginosa. In words: Antibacterial activity against Pseudomonas aeruginosa NCTC 6749 assessed as bacterial growth inhibition measured after 18 hrs by two-fold serial microdilution method. The data set is classed as functional. Summed up: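 Two-fold serial broth microdilution in MH II medium following modified CLSI procedures. Compounds were dissolved in DMSO and diluted in medium to at most 1% solvent, tested from 0.03125 to 512 μg/ml. Final inoculum 10^6 CFU/ml. MIC was taken as the lowest concentration with no visible growth after 18 h at 35 °C.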

The subject of data set [18] is Mycobacterium tuberculosis. In words: Antitubercular activity against Mycobacterium tuberculosis Spec.192 assessed as fractional inhibitory concentration index in presence of 1/2 x MIC ethambutol incubated for 14 days by MABA method. It counts as functional. The following applies: time 14 day. Summed up: as §2
A further data set deals with Mycobacterium avium. Kind of data set: Antimycobacterial activity against Mycobacterium avium assessed as inhibition of microbial growth incubated for 1 week by MABA method. The data set is classed as functional. The following applies: 168 h, time 1 weeks. Summed up: as §5

Consider `COc1ccc(-n2nnnc2Nc2cccc(Br)c2)cc1`, for which the MIC in data set [1] was 256 µg/mL; with Mycobacterium xenopi, above 512 µg/mL; in data set [3], 0.5 µg/mL; in data set [4], 0.25 µg/mL; in data set [5] it was 0.5 µg/mL; in data set [6], 512 µg/mL. Also, the MIC in data set [7] was found to be 0.5 µg/mL; in [8], 0.25 µg/mL; in [9], 128 µg/mL; in [12], 0.5 µg/mL; in data set [13], 2 µg/mL; in data set [15], 0.25 µg/mL. The MIC in [16] was 0.25 µg/mL; in [17] it was 0.25 µg/mL; in the data set with Pseudomonas aeruginosa it was above 256 µg/mL; in the data set on Mycobacterium avium, 256 µg/mL. For the same molecule, the “fractional inhibitory concentration index (FICI)” value is 4.125 in data set [2], 4.125 in data set [10], 0.5 in data set [11] and 0.75 in data set [18]. Moreover, the IC50 with V79 was 241 µM. Further, the Activity in data set [14] is listed as below 17%.
Take `COc1ccc(-n2nnnc2Nc2ccc(Br)cc2)cc1`: the minimum inhibitory concentration (MIC) in [1] was above 512 µg/mL; in the data set on Mycobacterium xenopi, 256 µg/mL; in data set [3] it was 0.5 µg/mL; in data set [4] it was 0.25 µg/mL; in data set [5] it was 0.25 µg/mL; in [6], 512 µg/mL. For the same molecule, the MIC in data set [7] was determined as 0.25 µg/mL; in data set [8] it was 0.25 µg/mL; in data set [9] it was 128 µg/mL; in [12], 0.25 µg/mL; in data set [13], 2 µg/mL; in data set [15] it was 0.25 µg/mL. In addition, the MIC in data set [16] is 0.25 µg/mL; in data set [17], 0.25 µg/mL; with Pseudomonas aeruginosa, above 256 µg/mL; in the data set on Mycobacterium avium, 512 µg/mL. Also, the “fractional inhibitory concentration index (FICI)” value in [2] stood at 4.125; in data set [10], 4.125; in data set [11] it was 0.375; in [18], 0.625. In the data set with V79, the IC50 amounted to 212 µM. Also, the Activity result in data set [14] is recorded as “Non-Toxic”.
